Test results as given in ChEMBL document CHEMBL1909630, “Azaxanthene based selective glucocorticoid receptor modulators: design, synthesis, and pharmacological evaluation of (S)-4-(5-(1-((1,3,4-thiadiazol-2-yl)amino)-2-methyl-1-oxopropan-2-yl)-5H-chromeno[2,3-b]pyridin-2-yl)-2-fluoro-N,N-dimethylbenzamide (BMS-776532) and its methylene homologue …” (J Med Chem, 2011).

Columns and labels:
[1] = Half life in Sprague-Dawley rat at 1 mg/kg, iv; format: ADME, organism-based; set-up: dose 1 mg/kg, route intravenous; settings: in vivo
Procedure, shortened: (§1)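 Male Sprague-Dawley rats received a single intravenous (1 mg/kg) or oral (10 or 50 mg/kg) dose. Plasma pharmacokinetic parameters were derived from these profiles.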

Blood [2] = assay: Antiinflammatory activity in human whole blood assessed as inhibition of IL-1beta-induced IL-8 production after overnight incubation by ELISA; format: functional, tissue-based
Procedure, shortened: (§2)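 Whole blood from two donors per experiment was collected into ACD-A. Compounds were added and the blood was incubated about 20 h at 37 °C under 5% CO2. Blood was then stimulated for 5 h with LPS (final 100 ng/mL, for TNFα) or IL-1β (final 10 ng/mL, for IL-8). Plasma TNFα or IL-8 was measured by ELISA. Efficacy was expressed as % of dexamethasone, and values are means of at least two experiments.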

[3] = Oral bioavailability in Sprague-Dawley rat at 50 mg/kg; format: ADME, organism-based; settings: in vivo; procedure, shortened: as §1
Glucocorticoid receptor [4] = biological target: T1, Glucocorticoid receptor (Homo sapiens, UniProt P04150); assay: Transrepression activity at glucocorticoid receptor alpha in phorbol myristate acetate-stimulated human A549 cells assessed as inhibition of AP1 response element by luciferase reporter gene assay; format: cell-based
T1 sequence (P04150 whole entry): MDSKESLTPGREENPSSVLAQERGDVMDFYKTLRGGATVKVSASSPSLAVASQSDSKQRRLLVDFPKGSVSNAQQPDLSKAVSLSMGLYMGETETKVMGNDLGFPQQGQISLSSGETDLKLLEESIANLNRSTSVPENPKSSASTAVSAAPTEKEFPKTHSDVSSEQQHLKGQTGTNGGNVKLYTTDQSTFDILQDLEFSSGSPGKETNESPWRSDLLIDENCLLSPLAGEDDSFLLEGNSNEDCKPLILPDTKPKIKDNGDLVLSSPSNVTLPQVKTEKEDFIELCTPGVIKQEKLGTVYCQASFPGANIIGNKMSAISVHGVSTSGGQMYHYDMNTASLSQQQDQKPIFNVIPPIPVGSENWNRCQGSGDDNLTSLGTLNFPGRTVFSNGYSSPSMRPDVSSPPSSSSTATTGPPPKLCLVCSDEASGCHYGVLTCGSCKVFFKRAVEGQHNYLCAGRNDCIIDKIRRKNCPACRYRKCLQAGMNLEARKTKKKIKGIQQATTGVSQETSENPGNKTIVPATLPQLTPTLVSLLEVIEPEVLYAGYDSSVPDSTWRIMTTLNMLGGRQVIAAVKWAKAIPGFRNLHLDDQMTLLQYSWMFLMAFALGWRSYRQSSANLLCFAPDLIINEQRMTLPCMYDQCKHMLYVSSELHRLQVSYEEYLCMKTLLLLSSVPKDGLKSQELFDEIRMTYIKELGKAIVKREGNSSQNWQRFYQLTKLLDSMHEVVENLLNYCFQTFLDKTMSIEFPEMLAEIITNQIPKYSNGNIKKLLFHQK

Glucocorticoid receptor [5] = biological target: T1, Glucocorticoid receptor; assay: Transactivation activity at GR-alpha in human NP1 Hela cells assessed as induction of GAL4-DBD after 20 hrs by luciferase reporter gene assay; format: cell-based
[6] = Tmax in Sprague-Dawley rat at 10 mg/kg, po; format: ADME, organism-based; set-up: dose 10 mg/kg, route oral; settings: in vivo; procedure, shortened: as §1
Estrogen receptor = biological target: T2, Estrogen receptor (Homo sapiens, UniProt P03372); assay: Displacement of fluorescently labeled ligand from ERalpha receptor by fluorescence polarization assay
T2 sequence (P03372 whole entry): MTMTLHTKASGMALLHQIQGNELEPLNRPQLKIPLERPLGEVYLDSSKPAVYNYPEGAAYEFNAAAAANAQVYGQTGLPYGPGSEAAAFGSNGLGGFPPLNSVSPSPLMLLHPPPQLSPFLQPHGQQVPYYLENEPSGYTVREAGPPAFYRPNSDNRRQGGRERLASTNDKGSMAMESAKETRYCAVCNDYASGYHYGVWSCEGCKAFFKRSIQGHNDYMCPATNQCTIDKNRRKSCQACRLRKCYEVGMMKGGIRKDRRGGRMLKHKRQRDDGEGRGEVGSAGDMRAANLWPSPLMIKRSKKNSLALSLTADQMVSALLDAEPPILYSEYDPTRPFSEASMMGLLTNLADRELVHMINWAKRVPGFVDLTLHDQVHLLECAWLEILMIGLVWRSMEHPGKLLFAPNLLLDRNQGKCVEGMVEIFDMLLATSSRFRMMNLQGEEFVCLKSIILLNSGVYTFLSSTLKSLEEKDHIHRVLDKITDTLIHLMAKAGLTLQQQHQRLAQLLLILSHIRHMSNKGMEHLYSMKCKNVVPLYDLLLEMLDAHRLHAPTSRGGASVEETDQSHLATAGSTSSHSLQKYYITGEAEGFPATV
Procedure, shortened: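 Binding was measured by fluorescence polarization competition between compound and a fluorescent ligand for full-length receptor or ligand-binding domain. Values are means of at least two experiments.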

[7] = biological target: T3, Mineralocorticoid receptor (Homo sapiens, UniProt P08235); assay: Agonist activity at human mineralocorticoid receptor expressed in human A549 cells by fluorescence polarization assay; format: functional, cell-based
T3 sequence (P08235 whole entry): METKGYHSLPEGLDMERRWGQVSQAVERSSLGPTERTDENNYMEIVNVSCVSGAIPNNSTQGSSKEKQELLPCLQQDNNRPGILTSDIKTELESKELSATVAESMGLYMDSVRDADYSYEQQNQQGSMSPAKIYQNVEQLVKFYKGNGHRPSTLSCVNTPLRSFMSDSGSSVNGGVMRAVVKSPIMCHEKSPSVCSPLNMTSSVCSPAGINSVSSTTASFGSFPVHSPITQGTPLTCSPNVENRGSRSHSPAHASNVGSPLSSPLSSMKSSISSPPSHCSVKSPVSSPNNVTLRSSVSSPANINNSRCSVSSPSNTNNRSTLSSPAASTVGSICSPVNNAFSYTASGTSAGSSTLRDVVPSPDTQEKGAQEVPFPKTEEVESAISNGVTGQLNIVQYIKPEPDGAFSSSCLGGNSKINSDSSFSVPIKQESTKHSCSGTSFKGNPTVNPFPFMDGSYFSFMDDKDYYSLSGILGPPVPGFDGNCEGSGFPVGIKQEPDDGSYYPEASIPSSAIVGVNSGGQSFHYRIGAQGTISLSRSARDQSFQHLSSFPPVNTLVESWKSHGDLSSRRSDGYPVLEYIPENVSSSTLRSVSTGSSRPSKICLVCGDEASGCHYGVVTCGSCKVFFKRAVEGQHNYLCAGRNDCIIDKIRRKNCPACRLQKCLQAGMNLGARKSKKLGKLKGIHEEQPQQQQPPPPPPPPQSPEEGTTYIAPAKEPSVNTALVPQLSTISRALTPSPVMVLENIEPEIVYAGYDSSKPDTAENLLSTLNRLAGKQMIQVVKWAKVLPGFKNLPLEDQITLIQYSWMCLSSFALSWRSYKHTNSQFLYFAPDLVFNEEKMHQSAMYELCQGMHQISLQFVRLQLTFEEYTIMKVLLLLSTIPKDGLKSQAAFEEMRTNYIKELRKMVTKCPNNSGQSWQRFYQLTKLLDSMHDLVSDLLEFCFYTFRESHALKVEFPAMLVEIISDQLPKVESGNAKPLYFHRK

Blood [8] = assay: Antiinflammatory activity in human whole blood assessed as inhibition of LPS-induced TNFalpha production after overnight incubation by ELISA relative to Dexamethasone; format: functional; procedure, shortened: as §2
[9] = Tmax in Sprague-Dawley rat at 50 mg/kg, po; format: ADME, organism-based; set-up: dose 50 mg/kg, route oral; settings: in vivo; procedure, shortened: as §1

For `CCN(C)C(=O)c1ccc(-c2ccc3c(n2)Oc2ccccc2[C@@H]3C(C)(C)C(=O)Nc2nncs2)cc1F`, which half-life [1] is on record?
Its half-life is 0.4 h.

What about the EC50 (Blood [2]) of the same compound?
Its EC50 is 628 nM.

And the bioavailability [3]?
Its bioavailability is 107%.

And the EC50 (Glucocorticoid receptor [4])?
The EC50 was 17.7 nM.

What about the EC50 (Glucocorticoid receptor [5]) of the same compound?
The EC50 was 98.5 nM.

What about the Tmax [6] of the same compound?
The Tmax was 1 h.

And the Ki (Estrogen receptor)?
Its Ki is over 75000 nM.

And the EC50 [7]?
Its EC50 is over 5000 nM.

What about the Imax (Blood [8]) of the same compound?
Its Imax is 91%.

What about the Tmax [9] of the same compound?
Its Tmax is 3.3 h.

Which half-life [1] does the source give for `CN(C)C(=O)c1ccc(-c2ccc3c(n2)Oc2ccccc2[C@H]3C(C)(C)C(=O)Nc2nncs2)cc1F` here?
Its half-life is 0.6 h.

What about the EC50 (Blood [2]) of the same compound?
The EC50 was 1140 nM.

What about the bioavailability [3] of the same compound?
The bioavailability was 119%.

What about the EC50 (Glucocorticoid receptor [4]) of the same compound?
Its EC50 is 33.2 nM.

And the EC50 (Glucocorticoid receptor [5])?
The EC50 was 242 nM.

And the Tmax [6]?
The Tmax was 1.3 h.

What about the Ki (Estrogen receptor) of the same compound?
The Ki was over 75000 nM.

What about the EC50 [7] of the same compound?
The EC50 was over 5000 nM.

What about the Imax (Blood [8]) of the same compound?
The Imax was 83%.

And the Tmax [9]?
Its Tmax is 1.7 h.
